According to PMC2818804 (Journal of medicinal chemistry, 2010):
Converted amounts (≈) assume the structure as drawn.

Legend:
[1] = kinetic solubility analysis; format: physicochemical; details: aqueous medium (not further specified)
Summary of the method: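 Solubility determined by quantitative nitrogen detection. Three separate experiments; average intra-assay %CV 4.5%.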

PKM2 = PKM2 (Homo sapiens, UniProt P14618); assay: steady-state kinetics of PEP and ADP in the PK-LDH coupled assay; format: biochemical; details: in the presence of activator (10 μM); PEP varied
PKM2, sequence (P14618 whole entry): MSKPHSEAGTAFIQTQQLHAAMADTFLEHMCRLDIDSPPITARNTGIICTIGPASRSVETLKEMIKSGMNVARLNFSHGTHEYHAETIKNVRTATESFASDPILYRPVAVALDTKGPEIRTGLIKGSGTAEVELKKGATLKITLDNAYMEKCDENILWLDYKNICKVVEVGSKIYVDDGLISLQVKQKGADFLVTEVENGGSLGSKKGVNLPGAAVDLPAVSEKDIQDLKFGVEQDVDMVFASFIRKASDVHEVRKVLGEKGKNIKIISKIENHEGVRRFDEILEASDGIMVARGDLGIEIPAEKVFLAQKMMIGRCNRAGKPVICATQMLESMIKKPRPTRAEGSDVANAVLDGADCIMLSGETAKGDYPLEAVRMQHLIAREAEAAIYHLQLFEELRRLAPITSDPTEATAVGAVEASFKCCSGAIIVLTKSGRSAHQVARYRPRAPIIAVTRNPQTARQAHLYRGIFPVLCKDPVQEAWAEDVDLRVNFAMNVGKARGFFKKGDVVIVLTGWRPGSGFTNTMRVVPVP

firefly luciferase = firefly luciferase counter-assay; format: biochemical
[2] = target: hPK, M2 (pyruvate kinase, human M2 isoform, PKM2) (Homo sapiens, UniProt P14618); assay: luminescent pyruvate kinase-luciferase coupled assay; format: biochemical; details: read-out: hPK, M2 AC50, three separate experiments
hPK, M2 (pyruvate kinase, human M2 isoform, PKM2), sequence (P14618 whole entry, canonical isoform): as the sequence (P14618 whole entry) above

| SMILES | solubility [1] | other results |
| --- | --- | --- |
| O=S(=O)(c1ccc2c(c1)OCCO2)N1CCN(S(=O)(=O)c2c(F)cccc2F)CC1 [compound 10] | < 0.5 µg/mL |  |
| COc1cc(F)c(S(=O)(=O)N2CCCN(S(=O)(=O)c3cccc(N)c3)CC2)c(F)c1 [compound 57] | 15.1 µg/mL (≈ 32.7 µM) |  |
| Nc1cccc(S(=O)(=O)N2CCN(S(=O)(=O)c3c(F)cccc3F)CC2)c1 [compound 56] | 3 µg/mL (≈ 7.19 µM) |  |
| COc1ccc(S(=O)(=O)N2CCN(S(=O)(=O)c3ccc4c(c3)OCCO4)CC2)cc1 [compound 2] |  | Vmax (PKM2): 265 pmols/min; activation of firefly luciferase (firefly luciferase): did not activate |
| O=S(=O)(N[C@H]1CC[C@H](NS(=O)(=O)c2c(F)cccc2F)CC1)c1ccc2c(c1)OCCO2 [compound 40] |  | AC50 [2]: 2.11 µM |
| O=S(=O)(c1ccc2c(c1)OCCO2)N1CCCN(S(=O)(=O)c2c(F)cccc2F)CC1 [compound 34] | 2.7 µg/mL (≈ 5.69 µM) |  |
